Data taken from ChEMBL document CHEMBL4304816, “A Novel Biphenyl-based Chemotype of Retinoid X Receptor Ligands Enables Subtype and Heterodimer Preferences” (ACS Med Chem Lett, 2019).
Activity calls are given as the source filed them. No cut-off for these calls is given here.

Experiments:
Assay type in all cases: cell-based
[1] = species: Homo sapiens; test: Agonist activity at full-length human PPARgamma/RXR expressed in HEK293T cells at 20 uM after 14 to 16 hrs in presence of 1 uM rosiglitazone by dual-glo luciferase reporter gene assay relative to rosiglitazone
Summary of the method: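 RXR:PPARγ heterodimer reporter assay run with reference PPARγ agonist rosiglitazone (1 μM) co-applied. Read-out is mean relative synergistic activation, from three independent experiments each run in duplicate.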

[2] = Agonist activity at full-length human RXR/LXR expressed in HEK293T cells at 20 uM after 14 to 16 hrs by dual-glo luciferase reporter gene assay relative to untreated control; conditions: HEK-293T, read-out: Activity
Summary of the method: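 RXR:LXR or RXR:PPARγ heterodimer reporter assay with test compound alone. Activation expressed relative to 0.1% DMSO vehicle. Three independent experiments, each in duplicate; mean reported.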

[3] = Agonist activity at full-length human RXR/LXR expressed in HEK293T cells at 20 uM after 14 to 16 hrs in presence of 1 uM T0901317 by dual-glo luciferase reporter gene assay relative to T0901317; conditions: HEK-293T, read-out: Activity
Summary of the method: (§1)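 Synergy format: the test compound was co-applied with the partner-receptor reference agonist at 1 μM, either T0901317 (RXR:LXR) or rosiglitazone (RXR:PPARγ). Relative synergistic activation was derived from three independent experiments, each in duplicate; mean reported.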

[4] = biological target: T1, Retinoic acid receptor gamma (Homo sapiens) (UniProt P13631); test: Agonist activity at Gal4-LBD fused RARgamma (unknown origin) expressed in HEK293T cells after at 20 uM 14 to 16 hrs by dual-Glo luciferase assay
T1 sequence (whole entry): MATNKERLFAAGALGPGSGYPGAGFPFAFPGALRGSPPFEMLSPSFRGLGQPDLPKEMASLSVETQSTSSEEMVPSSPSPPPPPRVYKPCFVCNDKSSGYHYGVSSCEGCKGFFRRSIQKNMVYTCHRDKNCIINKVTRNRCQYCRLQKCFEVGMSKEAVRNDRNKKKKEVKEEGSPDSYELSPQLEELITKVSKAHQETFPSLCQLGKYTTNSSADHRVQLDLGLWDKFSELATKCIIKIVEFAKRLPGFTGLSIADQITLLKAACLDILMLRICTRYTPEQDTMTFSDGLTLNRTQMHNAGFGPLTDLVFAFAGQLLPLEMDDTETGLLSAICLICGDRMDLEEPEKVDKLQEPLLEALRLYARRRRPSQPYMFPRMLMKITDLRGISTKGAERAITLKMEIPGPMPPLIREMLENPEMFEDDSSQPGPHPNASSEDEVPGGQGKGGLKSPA
Summary of the method: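 Gal4-hybrid reporter gene selectivity panel of related nuclear receptors (PPARα/β/γ, RARα/β/γ) in HEK293T cells. Activity is read as mean fold activation versus 0.1% DMSO vehicle, n ≥ 2.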

[5] = species: Homo sapiens; test: Agonist activity at full-length human PPARgamma/RXR expressed in HEK293T cells at 20 uM after 14 to 16 hrs by dual-glo luciferase reporter gene assay relative to untreated control
Summary of the method: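 RXR:PPARγ heterodimer reporter assay in HEK293T cells with test compound alone. Mean relative activation is taken versus 0.1% DMSO, from three independent experiments each run in duplicate.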

[6] = biological target: T2, Retinoic acid receptor RXR-gamma (Homo sapiens) (UniProt P48443); test: Agonist activity at Gal4-LBD fused RXRgamma (unknown origin) expressed in HEK293T cells assessed as fold activation at 10 uM after 14 to 16 hrs by dual-Glo luciferase assay relative to untreated control
T2 sequence (whole entry): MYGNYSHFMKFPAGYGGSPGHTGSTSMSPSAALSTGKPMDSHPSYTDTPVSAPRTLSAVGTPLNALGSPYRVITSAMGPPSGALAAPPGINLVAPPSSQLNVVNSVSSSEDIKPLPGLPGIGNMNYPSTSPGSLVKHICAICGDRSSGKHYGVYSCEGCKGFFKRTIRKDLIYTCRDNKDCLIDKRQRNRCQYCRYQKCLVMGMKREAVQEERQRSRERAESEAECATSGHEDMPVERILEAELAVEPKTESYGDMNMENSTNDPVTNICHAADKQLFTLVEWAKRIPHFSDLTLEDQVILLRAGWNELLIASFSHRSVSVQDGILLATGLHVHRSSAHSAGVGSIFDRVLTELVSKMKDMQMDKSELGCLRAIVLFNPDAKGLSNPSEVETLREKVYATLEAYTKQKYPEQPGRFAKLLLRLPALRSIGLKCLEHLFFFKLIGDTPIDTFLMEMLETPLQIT
Summary of the method: (§2)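 Gal4-hybrid RXRα/β/γ reporter gene assays in HEK293T cells. Fold activation is the maximal fold activation versus 0.1% DMSO.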

[7] = biological target: T2, Retinoic acid receptor RXR-gamma (Homo sapiens); test: Agonist activity at Gal4-LBD fused RXRgamma (unknown origin) expressed in HEK293T cells at 10 uM after 14 to 16 hrs by dual-Glo luciferase assay
[8] = biological target: T3, Retinoic acid receptor RXR-beta (Homo sapiens) (UniProt P28702); test: Agonist activity at Gal4-LBD fused RXRbeta (unknown origin) expressed in HEK293T cells assessed as fold activation after 14 to 16 hrs by dual-Glo luciferase assay relative to untreated control; summary of the method: as §2
T3 sequence (whole entry): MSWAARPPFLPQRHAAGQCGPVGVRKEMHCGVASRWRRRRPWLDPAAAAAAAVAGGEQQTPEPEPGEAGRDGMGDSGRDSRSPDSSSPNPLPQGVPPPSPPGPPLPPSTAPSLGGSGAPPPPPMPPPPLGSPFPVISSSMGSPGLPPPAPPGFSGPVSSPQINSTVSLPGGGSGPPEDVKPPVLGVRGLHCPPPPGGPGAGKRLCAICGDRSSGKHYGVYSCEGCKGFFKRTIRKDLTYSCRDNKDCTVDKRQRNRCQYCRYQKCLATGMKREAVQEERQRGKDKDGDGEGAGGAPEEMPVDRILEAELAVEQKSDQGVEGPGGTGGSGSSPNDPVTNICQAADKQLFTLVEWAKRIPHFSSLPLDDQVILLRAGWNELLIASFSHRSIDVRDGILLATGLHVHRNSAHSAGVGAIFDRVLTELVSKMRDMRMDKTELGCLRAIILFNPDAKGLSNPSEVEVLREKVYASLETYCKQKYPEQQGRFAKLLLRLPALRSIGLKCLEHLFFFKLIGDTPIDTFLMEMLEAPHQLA

[9] = biological target: T3, Retinoic acid receptor RXR-beta (Homo sapiens); test: Agonist activity at Gal4-LBD fused RXRbeta (unknown origin) expressed in HEK293T cells assessed as fold activation at 10 uM after 14 to 16 hrs by dual-Glo luciferase assay relative to untreated control; summary of the method: as §2
[10] = Agonist activity at full-length human RXR/LXR expressed in HEK293T cells at 10 uM after 14 to 16 hrs in presence of 1 uM T0901317 by dual-glo luciferase reporter gene assay relative to T0901317; conditions: HEK-293T, read-out: Activity; summary of the method: as §1
[11] = biological target: T4, Retinoic acid receptor RXR-gamma (Homo sapiens, UniProt P48443); test: Agonist activity at Gal4-LBD fused RXRgamma (unknown origin) expressed in HEK293T cells after 14 to 16 hrs by dual-Glo luciferase assay; summary of the method: as §2
T4 sequence (P48443 whole entry): T2 sequence (whole entry)

[12] = biological target: T3, Retinoic acid receptor RXR-beta (Homo sapiens); test: Agonist activity at Gal4-LBD fused RXRbeta (unknown origin) expressed in HEK293T cells at 0.1 to 3 uM after 14 to 16 hrs in presence of RXR antagonist HX531 by dual-Glo luciferase reporter gene assay

With `Cc1cc(-c2ccc(C(=O)O)cc2)cc(C(C)(C)C)c1` the Activity [1] was 46%, the activity at 20 µM [2] was 87% and the activity at 20 µM [3] was 70%. For the same compound, the Activity [4] was “Active” and the Activity [5] was 91%.
In the case of `Cc1cc(-c2cc(C(C)(C)C)cc(C(C)(C)C)c2)ccc1C(=O)O`, the fold change (FC) [6] is reported as 1, the Activity [7] is reported as “inactive” and the fold change (FC) [8] is reported as 38. It also gave a fold change (FC) [9] of 31.
With `Cc1cc(-c2cc(C(F)(F)F)cc(C(F)(F)F)c2)ccc1CC(=O)O` the activity at 10 µM [10] was 64%, the EC50 [11] was 1000 nM and the Activity [12] was “inactive”.
